# mIAP block: blocks mouse intestinal alkaline phosphatase | purified mouse IAP, CDP-Star luminescence, 30 min | 0.2% of 330,000 active | inhibition, % at 10 µM | AID 2806;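 active = inhibition of at least 40% at 10 µM in the primary screen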;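 also: plate controls were DMSO with enzyme for no effect and no enzyme wells for full effect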
# bIAP inh: blocks bovine intestinal alkaline phosphatase activity; purified bovine IAP, CDP-star luminescence, 30 min; inhibition, % at 20 µM; 190,000 tested, under 10 active; AID 1019;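 active = over 50% inhibition of intestinal alkaline phosphatase at 20 µM in the single-dose screen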
#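 System: purified bovine intestinal alkaline phosphatase (IAP) enzyme; Input: IAP diluted 1/65,000,000 in the well; Measured by: CDP-star luminescence signal; Compound dosing: 20 µM single dose; Incubation: 30 min reaction at room temperature.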
# hIAP activ: human IAP activation | activation factor at 10 µM | purified human IAP, CDP-Star luminescence, 30 min; stronger effect = higher value; 1 = vehicle-only enzyme, 0 = enzyme-free background | 0.16% of 330,000 active | P09923;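 active = activation factor of the enzyme at least 2-fold when tested at 20 µM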
# Target sequence (P09923 whole entry, looked up): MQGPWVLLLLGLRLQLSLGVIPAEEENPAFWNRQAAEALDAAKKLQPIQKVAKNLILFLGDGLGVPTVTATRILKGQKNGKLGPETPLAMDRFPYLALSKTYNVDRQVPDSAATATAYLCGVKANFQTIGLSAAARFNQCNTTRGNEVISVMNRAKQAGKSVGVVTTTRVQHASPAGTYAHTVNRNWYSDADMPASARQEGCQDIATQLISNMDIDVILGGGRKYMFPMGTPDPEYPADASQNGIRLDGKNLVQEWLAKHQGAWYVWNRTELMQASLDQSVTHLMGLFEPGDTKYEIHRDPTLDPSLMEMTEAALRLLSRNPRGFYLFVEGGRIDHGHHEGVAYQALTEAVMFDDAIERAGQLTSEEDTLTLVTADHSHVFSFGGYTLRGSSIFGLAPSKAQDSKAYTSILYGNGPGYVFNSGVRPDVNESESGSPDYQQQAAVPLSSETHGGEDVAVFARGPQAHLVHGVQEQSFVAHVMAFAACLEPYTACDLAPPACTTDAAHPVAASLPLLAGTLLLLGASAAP
# mIAP act: mouse IAP activation; muIAP, CDP-Star luminescence, 30 min; stronger effect = higher value; 1 = vehicle-only enzyme signal, 0 = enzyme-free wells; activation factor at 10 µM; 0.24% of 330,000 active; AID 2805;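 active = activation factor of at least 2 at 20 µM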
#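 Assay system: mouse IAP enzyme; reagent: chemiluminescent substrate CDP-Star; dosing: test compounds delivered from DMSO solution; schedule: 30 min at room temperature; measured by: luminescence from enzymatic CDP-Star hydrolysis; controls: DMSO-only wells and no-enzyme negative control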
# bIAP activator: increases bovine intestinal alkaline phosphatase activity. purified bovine IAP, CDP-star luminescence, 30 min; stronger effect = higher value; fold of DMSO-control signal, blank-subtracted. activation factor at 20 µM. 0.17% of 200,000 active;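 active = activation factor of 2 or more at 20 µM, a signal rise over negative controls twice the positive control's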
# hIAP block: blocks human intestinal alkaline phosphatase; AID 2544; inhibition, % at 10 µM; purified IAP, CDP-Star luminescence, 30 min; 0.12% of 330,000 active;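 active = inhibition reaching a set limit with compound at 10 µM in the primary screen, cut at about 35% in these data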;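 also: plate controls were DMSO wells with enzyme for no effect and no-enzyme buffer wells for full effect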
# mIAP inh confirm: mouse IAP inhibition confirmation | shares compounds with mIAP block | purified mouse IAP, CDP-Star luminescence, 30 min | inhibition, % at 10 µM | 4.7% of 11,000 active | AID 434971;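 active = inhibition of at least 40% at 10 µM in either of the two replicates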;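 also: plate controls were DMSO wells with enzyme for no effect and buffer wells lacking enzyme for full effect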
# * hit, by the source's call; i = inactive; nt = not tested or not shown. Hits are enriched below; roughly 0.72% of the tested compounds scored in any of these assays.
SMILES,mIAP block,bIAP inh,hIAP activ,mIAP act,bIAP activator,hIAP block,mIAP inh confirm
Cc1ccc2[nH]c(=O)c(C(c3nnnn3CC3CCCO3)N3CCc4ccccc4C3)cc2c1 (centres undefined),70*,4,1.1,0.3,1,-12,74*
COc1cccc(/C=N/n2c(-c3n[nH]c4c3CCC4)n[nH]c2=S)c1O,22,7,0.98,0.78,0.9,2,nt
S=C(NCCC(c1ccccc1)c1ccccc1)Nc1cccc(Cl)c1,-305,-70,1.7,4.1*,1.7,-70,-274
O=C(Cn1c(-c2ccccc2Cl)nc2ccccc21)Nc1cccc(Cl)c1,-183,-12,0.95,2.8*,1.1,5,-151
Cc1ccc2[nH]c(=O)c(C(c3nnnn3Cc3ccccc3)N3CCc4ccccc43)cc2c1 (centres undefined),55*,6,1,0.45,0.9,-4,64*
COC(=O)Cc1ccc(NC(=S)NCCSc2ccc(C)cc2)cc1,-69,18,0.99,1.7,0.8,1,nt
CN(C(=O)COC(=O)c1ccccc1NCCO)C1CCS(=O)(=O)C1 (centres undefined),4,nt,0.96,0.96,nt,4,nt
COC(=O)c1ccc(NC(=O)Nc2ccc(F)cc2)cc1,-78,25,0.99,1.8,0.7,1,nt
O=C(CNC(=S)N(CCCN1CCOCC1)Cc1cccs1)NC1CC1,17,5,1.2,0.83,1,-20,nt
O=C(CNc1cccc2ccccc12)N/N=C/c1ccc(C(=O)O)cc1,20,13,0.9,0.8,0.9,10,nt
Cc1cc(=O)n2[nH]c(-c3ccsc3-n3c(C)ccc3C)cc2n1,50*,nt,0.87,0.5,nt,13,59*
CCOC(=O)c1ccc(NC(=O)NCc2ccccc2)cc1,-38,9,1,1.4,0.9,-3,nt
Cc1nc2cc(-c3ccsc3-n3c(C)ccc3C)[nH]n2c(=O)c1Cl,63*,8,0.91,0.37,0.9,9,78*
Cn1c(=NC(=O)CS(=O)(=O)c2ccccc2)sc2cc([N+](=O)[O-])ccc21,0,nt,0.9,1,nt,10,nt
O=C(Nc1cc(Cl)cc(Cl)c1)Nc1cnccn1,-147,nt,1.3,2.5*,nt,-26,-96
C#CCOCCOCCOCCNc1nc(N2CCN(C(=O)CCCCCCCCCCNC(=O)Cn3cc(CCCCCN)nn3)CC2)nc(N2CCN(C(=O)CCCCCCCCCCNC(=O)[C@@H](CCSC)n3cc(CCO)nn3)CC2)n1,-321,nt,1.1,4.2*,nt,-14,-256
Cc1cccc(NC(=O)c2cc(-c3cc(C)c(C)cc3O)n[nH]2)c1,-2,nt,1.8,1,nt,-78,nt
CN1CCS/C1=C/C=C1\SC(=S)N(CC(=O)O)C1=O,30,nt,0.73,0.7,0.4,27,nt
O=C1N=c2ccccc2=C1c1sc(=S)n(NC(=O)c2ccccc2)c1O,64*,nt,1.3,0.36,nt,-25,64*
Cc1ccc(/C=C2/SC(=O)NC2=S)o1,45*,24,1.1,0.55,0.8,-8,63*
O=C(O)CCN1C(=O)/C(=C\c2ccc(-c3nc4ccccc4s3)o2)SC1=S,53*,nt,1.2,0.47,0.4,-19,62*
O=C(Nc1cccc(C(F)(F)F)c1)NC1CCCCC1,-150,12,1.4,2.5*,0.9,-36,-110
COC(=O)c1ccc(OC(=O)/C=C/c2ccco2)cc1,2,nt,1.1,0.98,nt,-12,nt
Cc1ccc(S(=O)(=O)N2CCC(C(=O)Nc3ccc(S(=O)(=O)N4CCCC4)cc3)CC2)cc1C,-115,nt,0.92,2.2*,nt,8,-122
CN(C)C1=NC(=O)/C(=C/c2ccc(-c3ccc(S(N)(=O)=O)cc3)o2)S1,50*,nt,0.91,0.5,nt,9,50*
SMILES,mIAP block,bIAP inh,hIAP activ,mIAP act,bIAP activator,hIAP block,mIAP inh confirm
CC(=Nc1ccc(O)cc1)c1sc2ccccc2c1O,13,14,0.91,0.87,0.9,9,nt
CCOC(=O)c1ccc(NC(=O)NCCc2ccccc2OC)cc1,-182,-12,1.2,2.8*,1.1,-25,-101
Cc1cc(=O)n2[nH]c(-c3ccc(F)cc3)cc2n1,6,0,1.1,0.94,1,-9,nt
CCOC(=O)c1ccc(NC(=O)c2cn(CCC#N)nc2-c2ccc3c(c2)OCCO3)cc1,-5,5,1,1.1,0.9,-3,nt
N#Cc1c2c(c(NCc3ccco3)n3c1nc1ccccc13)CCC2,50*,12,1.1,0.49,0.9,-11,57*
Cc1ccc(C2=NN(C3=NN=C(N)Cc4ncnn43)C(O)(C(F)(F)F)C2)cc1 (centres undefined),17,-47,0.84,0.83,1.5,16,nt
COc1ccc(NC(=O)Nc2ccc3c(c2)C(=O)N([C@H](C)CO)C[C@H](C)[C@@H](CN(C)S(=O)(=O)c2cccs2)O3)cc1,-175,nt,1,2.7*,nt,-4,-110
COCc1ccc(CN2CCC(C(=O)Nc3cccc(-c4cccc(Cl)c4)c3)CC2)o1,-174,nt,1,2.7*,nt,0,-336
S=C(NCc1ccc(Cl)cc1)Nc1ccccc1,-31,-8,0.92,1.3,1.1,8,nt
Cc1cc(C)cc(C(=O)N(NC(=O)Nc2ccc(Cl)cc2)C(C)(C)C)c1,-335,-3,1.3,4.3*,1,-30,-322
CC(C)(C)c1ccc(NC(=O)NC2CCCc3ccccc32)cc1 (centres undefined),i,nt,1.4,6.2*,nt,-42,-253
O=C(Nc1nccs1)c1ccc(Cl)c([N+](=O)[O-])c1,8,nt,0.93,0.92,nt,7,nt
S=c1[nH]nc(-c2n[nH]c3c2CCC3)n1/N=C/C=C/c1ccco1,50*,nt,0.91,0.5,nt,9,42*
O=C(Nc1ccc(N2CCOCC2)cc1)c1ccc2nc(-c3ccco3)c(-c3ccco3)nc2c1,8,14,1.2,0.92,0.9,-18,nt
COc1ccc(OC)c(-n2c(SCC(=O)NCC3CCCO3)nc3ccccc3c2=O)c1 (centres undefined),1,nt,1.1,0.99,nt,-5,nt
C[C@H](CO)N1C[C@H](C)[C@@H](CN(C)C(=O)Nc2ccccc2)Oc2ccc(NC(=O)Nc3ccccc3)cc2C1=O,-207,nt,1.1,3.1*,nt,-13,-123
Cc1cccc(NC(=O)NC2CCCCCCC2)c1,-118,nt,1.3,2.2*,nt,-35,-145
C[C@H](CO)N1C[C@H](C)[C@@H](CN(C)C(=O)NC2CCCCC2)Oc2ccc(NC(=O)Nc3ccccc3)cc2C1=O,-159,nt,0.9,2.6*,nt,10,-100
Cc1cc(C)cc(NC(=O)Nc2ccc3c(c2)N(C)C(=O)CS3)c1,-298,0,1.4,4*,1,-42,-154
C[C@H]1CN([C@@H](C)CO)C(=O)c2cc(NC(=O)Nc3cccc4ccccc34)ccc2O[C@@H]1CN(C)Cc1ccc(-c2ccccc2)cc1,-288,nt,1,3.9*,nt,-4,-114
Cc1csc(N)n1,3,12,1,0.97,0.9,-2,nt
O=C(Nc1cccc(F)c1)c1ccc(-c2ccccc2C(F)(F)F)o1,nt,-24,nt,nt,1.2,nt,nt

# Screens: PubChem, Sanford-Burnham Center for Chemical Genomics
